Experimental data published in the EternaBench riboswitch data.

Tested on: MS2 coat protein
Test: apparent Kd, MS2 coat protein; higher = weaker binding; RNA-MaP array; FMN 200 µM where present
Summary of the method: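 Stalled E. coli RNA polymerase produced the designs on Illumina sequencing-chip clusters. SNAP-549-labelled MS2 coat protein was added from 0.7 or 1.5 nM, doubling to 3 µM, without and then with constant ligand, in 100 mM Tris-HCl pH 7.5, 80 mM KCl, 4 mM MgCl2, BSA, DTT, yeast tRNA and Tween-20. The apparent Kd is the median of filtered per-cluster fits of green signal normalised to red-channel RNA signal and control-cluster median Fmax.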

[1] = designed as: OFF switch for flavin mononucleotide, no ligand
[2] = ligand present: flavin mononucleotide, designed as: OFF switch for flavin mononucleotide
[3] = designed as: ON switch for flavin mononucleotide, no ligand
[4] = ligand present: flavin mononucleotide, designed as: ON switch for flavin mononucleotide

Sequence	apparent Kd [1] [nM]	apparent Kd [2] [nM]	apparent Kd [3] [nM]	apparent Kd [4] [nM]
GGAUAGGACAGAGGAUAUACGUGCUAGCGAUACUAGCAAAAUUUCCUCACAUGAGGAUCACCCAUGUAGAAGGCUGUCCUAUCG	15.7	427	–	–
CCAUAAAAGAUCCAAAAUUACAACAUGAGGAUCACCCAUGUGCAGGAUAUCGUGACAGUGAAGUACGAGAAGGGCAGACACUGC	197	208	–	–
CAGAAGUCAGGAUAUGCAUGGCGGGACUUGCGUCGUGGCGUGCAGAAGGGACAUGAGGAUCACCCAUGUAAAGG	174	300	–	–
UUCAGACAUGAGGAUCACCCAUGUGAGGAUAUGAUGCGAUCGUCGAAAGACGAUAGCAUCAGAAGGUACAAAUG	63	66.6	–	–
UGAGCAUGAGGAUAUACAUGACGUGCCGUAGCACGAGGUCUACAUGAGGAUCACCCAUGUAGAAGGCAUGUUCU	23	87.4	–	–
ACAUGCGGAUGAGGAUAUUCAUUCAUGAGGAUAGAAGAAGGCAUACAUGAGGAUCACCCAUGUAUACGCAUGAGGAUCCCUUAU	24.8	32.7	–	–
AAGCACUGAUAAUAAUGUAGAAAUACAUGAGGAUCACCCAUGUAGGAUAUCGUCAGGAAUACUGACGAGAAGGACAUACAGUGC	16.2	24.7	–	–
AUCCAGCGAGGAUAUACAUAGAUUUUUUCGUUUUGUCUCGAACAUGAGGAUCACCCAUGUAGAAGGUGCUUCAC	82.5	81	–	–
GCCAUCGCAUGAGGAUAUGCUCCGGUUUCCGGAGCAGAAGGCAUGUCAUAAGACAUGAGGAUCACCCAUGUAGUUAAGAUGGCA	–	–	715	33.6
CACUCGUGUCUAGGAUAUGAGUGACAAGCGCGAGAUUUUCUCGGCGCUAGCUCAGAAGGAGACAUGAGGAUCACCCAUGUAAGG	162	12	–	–
GGAUGACAAAGUCAUCCUAAACGAACAUGAGGAUCACCCAUGUAGGAUAUGCUACUGAAACAGUAGCAGAAGGACAUGUGCCUU	31.1	211	–	–
CCCUCACAUGAGGAUCACCCAUGUCAGGAUAUUCGACGGUAAAUUGGCCGUCUUAAAGGAAGAAGGGACGUAAC	12.5	17.9	–	–
CGUUAAUAUCGAGGAUAUGUCUAGACACAUGAGGAUCACCCAUGUAUGUGUAUAGAAGGCGAUAUUAACAGCAUGUUACAUGCC	–	–	45.5	16.3
ACUAGAUGAGGAUAUGCAUAUUUUCGUGUUCUUCUAGAUUAACAUGAGGAUCACCCAUGUAGAAGGCGUCUGGU	30.7	62	–	–
GGGAUGUGAGGAUAUACAUGAACUAUCCACUGUGCUGGGCCACAUGAGGAUCACCCAUGUAGAAGGUACGCCCA	66.2	168	–	–
AUGAGUAAAGCAGGAUAUCUAUUGACUCUGUAACAUGAGGAUCACCCAUGUAGAGAAGGGCUAAUUCUUACUCUUCGGAGUUGA	10.2	11.7	–	–
UGGUAAUAGGGAGGAUAUGGGAAGAUACAUGAGGAUCACCCAUGUUUAAGAAUGCCGAGAGGCAACUAGAAGGCCCUAGUACCU	–	–	468	19.6
UCGAUGCUAGGAUAUACUAAUACAACUACUGAAGUGUCUUCACAUGAGGAUCACCCAUGUAGAAGGAGCAUAUA	59.5	46.8	–	–
AAAAAGCGAGGAUAUACAUGAGGAUCACCCAUGUGAGAGAAAAAAAGGAGAAAAAAAAGUAGAAGGCGCAAAAA	61.6	72.2	–	–
AAUUAUUUUUGAGGAUAUUGUGGUGAAACACCACAAGAAGGCAAGAUACACAUGAGGAUCACCCAUGUGAGCCUGAUGCUUAUG	17.1	21.3	–	–
UGUAAGAUGCAGAAGGUGUUAGCUAGAGCUACGACAUGAGGAUCACCCAUGUACUAGAAACAGUACAAGGAUAUGCAUCUUACC	–	–	19.6	6.43
ACAUGAGGAUCACCCAUGUUAUCAGGGACUUCAAUUAUUUCUAGAAGGCUGUUUACUUGUUAGUCAGAGGAUAUAGAAUUAAAU	14.5	15.9	–	–
CGGCCGCUACGCCGGCUCGACGCACAGGAUAUGCAGUUACAUGAGGAUCACCCAUGUGGCCAUGUGCAGAAGGGUGAUUCGCGA	–	–	135	43.6
CGAUAGGACAGAGGAUAUACACAUGAGGAUCACCCAUGUGAUUACAACGCGAAAGCGCCAAACAUGUAGAAGGCUGUCCUAUCG	22.7	12	–	–
CAUACACAUGAGGAUCACCCAUGUGAGGAUAUGCGUACGUUGUCCGUAGGCGACGUGCGCAGAAGGCGCGUGUU	56.9	48.3	–	–
CGAUGAGGAGUGAGGAUAUCGUGUUCGAAAGAACGUGAGAAGGCACAUGAGGAUCACCCAUGUGAUCCUUAUCG	28.3	67.9	–	–
GUUACAUGAGGAUCACCCAUGUAUGUGUGGGAGUAAGUGUCUUAGGAUAUCUAUUAGUUAAAUUAAGAGAAGGAAGAUUGUUGU	–	–	119	127
CAGGUAGACUGAGGAUAUACAAUAAACAGCUAGUCUAUCUAGCUGCCUACAUGAGGAUCACCCAUGUAGAAGGCAGUCUGCCUG	16.2	16.6	–	–

Sequence	apparent Kd [1] [nM]	apparent Kd [2] [nM]	apparent Kd [3] [nM]	apparent Kd [4] [nM]
CCUCGACGGUAGGAUAUCGUCAAACUAUUGUGAUGAGAAGGACUGACAUGAGGAUCACCCAUGUUAACGUGAUA	20.2	25.3	–	–
CGGUACACAGGAUAUAACGUCUGCAACAUGAGGAUCACCCAUGUUGUCCAAACGUUGCGGUUAGAAGGGUGGGCGC	30.7	70.8	–	–
GUAGCUAUCGGAGGAUAUUCAUAUCGGAAACGGACAUGAGGAUCACCCAUGUGGCUAAAGCCUUGGGAGAAGGCCGAUAGCUAC	–	–	120	7.75
CUUCGACAUGAGGAUCACCCAUGUCAGGAUAUUGUGUAUCGGGUUUUUUACGGUAAGGCAAGAAGGGAUGUGUG	33	30.2	–	–
CCGGUGUCAGGAUAUACGCCAACCACUGAAAAGGUAUGGGCGUAGAAGGGACAUGAGGAUCACCCAUGUCAGUC	22.8	36.3	–	–
ACGUGUAAGCAGAAGGGUUAGCACAUGAGGAUCACCCAUGUAACAGUGGACAGGAUAUGCGCUCAUGUUGGAUAGGGCCUUCCC	–	–	302	67.6
GGAUAGGACAGAGGAUAUACGUGCUAGAGAUACUAGCAAAAUUUCCUCACAUGAGGAUCACCCAUGUAGAAGGCUGUGCUAUCG	16.4	343	–	–
UCUGGUCGAGGAUAUGCGUAAUGUGUUACGGCACGAGGUCUACAUGAGGAUCACCCAUGUAGAAGGCGAUCAGA	13.9	12.7	–	–
ACCAUUUACUAAUUAUCUAUACAUGAGGAUCACCCAUGUUAUGAGGAUAUCAUCGUGAAACACGAUGAGAAGGUAUAGCAUUCG	18.1	22.1	–	–
AAAGCACGAGGAUAUACAUGAGGAUCACCCAUGUAUAACCAAAAAAAAAGAUCCUCAUGUAGAAGGCGUGCAAA	18.9	16.8	–	–
UCUACUUUACAUGAUUCAUCAACACAGGAUAUACCCGCAACAUGAGGAUCACCCAUGUAGGCCCGGUAGAAGGGUGCUUGGGAA	–	–	10.8	6.43
CUGUUAUAGGUCCAGAAUUACAACAUGAGGAUCACCCAUGUGCAGGAUAUCGGGUUGAUAGGCGCCGAGAAGGGCAUAGUCACG	64.5	106	–	–
UUUUAACAUGAGGAUCACCCAUGUGAGGAUAUCGAAAUUUAUAUUAAUAUUAUUUAAUCGAGAAGGCACAUUUU	110	118	–	–
GCUGGACGAGGAUAUACAUAACGUGCUUCGGCACGAGAUCUACAUGAGGAUCACCCAUGUAGAAGGUGUCCAGC	13.7	16.2	–	–
GUGUACAGAGGAUAUACUUGAAUCUAGCGAAGCUAGGUUUGACAUGAGGAUCACCCAUGUAGAAGGCUGUACAC	15.3	20.5	–	–
GUGGUGCAUAUACGUGGAUGUACAUGAGGAUCACCCAUGUGAGAGGAUAUGCGGAUACUAGCUCAGCAGAAGGCUUACAAAUGA	15.2	45.8	–	–
CGACGAGUGGAGAAGGACUUUGACUAGUACAGGGUAGGAUAUCCACAUGAGGAUCACCCAUGUAGGAUACUUAUUGGGCCGCCU	10.3	49	–	–
GGAUAGGACAGAGGAUAUACGUGCUAGAGAUACUAGCAAAAUUUCCUCACAUGAGGAUCACCCAUGUAGAAGGCUGUCGUAUCG	15.3	334	–	–
GACUGCCGAGGAUAUACAUGAGGAUCACCCAUGUGCUUCAGUAUCGAAAGAUGCAUGGGUAGAAGGCGGUAGUC	391	284	–	–
UUCGUGCAGCUUAGCUGUACGCGUACAUGAGGAUCACCCAUGUAGGAUAUGGUAGGCUUUGCUUACUAGAAGGAUAGUGUGAUC	215	70.5	–	–
UCGCGAUGAGGAUAUACAUAGAAAUAGAUUCAUGUAAAACUACAUGAGGAUCACCCAUGUAGAAGGCAUUGCGU	23	128	–	–
AUCAGCUCGUCAGGAUAUACGUCACUGCGUCAGCAGUGUGGAAAGAUCACAUGAGGAUCACCCAUGUAGAAGGGACGAGCUGAU	36.2	279	–	–
AAACCGUGUGGAGGAUAUGCAGUUGAGGUGAGGUGGCAACUCUAUACGACCGCAGAAGGCCACAUGAGGAUCACCCAUGUAGGU	293	61.5	–	–
AUUUCGUUAGCAGGAUAUGGACAGGCCUGUCCGUAUUGAGACAGUAACAUGAGGAUCACCCAUGUCCAGAAGGGCUCGAAGUAU	30.2	43.9	–	–
AAGAAGUGAGGAUAUGCUGACAAUAUGAAGACUUGAGGUAUGCAGAAGGCACAUGAGGAUCACCCAUGUAAGAA	30	29.7	–	–
GUACUGUAGUGAGGAUAUACGAGUACGAUAGUACGGCGAUCCAAUUAUACAUGAGGAUCACCCAUGUAGAAGGCACUUCAGUAC	9.93	41.1	–	–
GGUCCAUUAUGAGGAUAUGGCACCUUAUUGGUGCCAGAAGGCAUGUGUAUUCACAUGAGGAUCACCCAUGUAAUAAAUUGGACC	–	–	87.2	20
